From PubChem
Rpn11 block: inhibitors of human proteasome Rpn11. actives 0.59% (n = 360,000). inhibition, % at 20 µM. human 26S proteasome, Ub4-pepOG fluorescence polarization; 20S core pre-blocked with epoxomicin;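 active = inhibition at 20 µM, scaled to each plate's controls, above about 33%, limit read from the data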
Target sequence (O00487 whole entry, looked up): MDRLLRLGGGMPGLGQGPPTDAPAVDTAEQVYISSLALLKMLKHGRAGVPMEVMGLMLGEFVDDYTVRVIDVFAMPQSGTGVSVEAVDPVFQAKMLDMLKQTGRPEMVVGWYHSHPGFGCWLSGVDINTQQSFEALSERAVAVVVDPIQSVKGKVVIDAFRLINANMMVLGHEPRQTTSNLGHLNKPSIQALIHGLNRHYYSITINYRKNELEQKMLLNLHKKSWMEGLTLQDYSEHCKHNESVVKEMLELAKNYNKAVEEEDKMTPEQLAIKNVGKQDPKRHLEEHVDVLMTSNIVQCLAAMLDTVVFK
PP1 counter: PP1-alpha (human) inhibition in PP5 counter-screen; P62136; purified PP1alpha, OMFP fluorescence; inhibition, % at 6.7 µM; actives 0.9% (n = 320,000);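 active = inhibition above the mean inhibition of all tested compounds plus 3 SD, computed separately for each screening campaign, cut at about 15% in these data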
CSN inh: inhibitors of human CSN-mediated cullin deneddylation; Q92905; Purified CSN, SCF-Nedd8-OG deneddylation, fluorescence polarization; inhibition, % at 12.5 µM; actives 0.38% (n = 360,000); AID 651999;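 active = pattern-corrected inhibition above about 35%, with an unprinted fluorescence ratio check between 0.5 and 1.5, limit read from the data, passing the limit was not always enough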;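 note: 0% = enzyme with substrate and 100% = substrate without enzyme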
Target sequence (Q92905 whole entry, looked up, one chain of several): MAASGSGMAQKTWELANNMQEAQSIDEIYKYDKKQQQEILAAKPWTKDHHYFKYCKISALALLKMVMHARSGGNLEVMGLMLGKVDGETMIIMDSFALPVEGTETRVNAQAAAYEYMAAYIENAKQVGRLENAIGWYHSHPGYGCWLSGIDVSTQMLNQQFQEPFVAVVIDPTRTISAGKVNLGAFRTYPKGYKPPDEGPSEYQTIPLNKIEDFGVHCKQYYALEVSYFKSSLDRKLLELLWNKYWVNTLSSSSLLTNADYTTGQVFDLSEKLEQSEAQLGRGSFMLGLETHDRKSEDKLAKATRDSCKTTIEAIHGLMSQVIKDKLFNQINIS
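Material: purified human Csn5 enzyme expressed in HEK293T cells / Medium: Tris buffer pH 7.5, NaCl, DTT, Tween-20, trehalose, ovalbumin / Compound dosing: 12.5 µM single point / Schedule: 90 min incubation of compound, enzyme and substrate at room temperature / Signal: fluorescence polarization of the substrate / Control set: no-enzyme wells high, enzyme-with-substrate wells low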
HNF4A DNA FP: change in binding of human HNF4 alpha to DNA. activity change, % at 10 µM. actives 0.3% (n = 360,000). HNF4a-FITC DNA binding, fluorescence polarization, 1 h; in the data active = activity change above about 30%, passing the limit was not always enough
NadD inh: NadD (S. aureus) enzyme inhibition; actives 0.78% (n = 360,000); purified NadD enzyme, colorimetric absorbance read-out; inhibition, % at 20 µM; in the data active = inhibition above about 26%
TPT1 inh: blocks Candida albicans tRNA 2'-phosphotransferase; recombinant caTPT1, FP RNA substrate dephosphorylation; inhibition, % at 5 µM; actives 0.81% (n = 300,000);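 active = inhibition above the mean of all tested compounds plus 3 SD, set per screening campaign, cut at about 24% in these data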;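 note: plate controls were DMSO alone for no effect and ferristatin control at 100 nM for full effect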
Rpn11 confirm: Rpn11 inhibition confirmation, single concentration. shares compounds with Rpn11 block. purified human 26S proteasome, Ub4-pepOG fluorescence polarization; proteasome pretreated with epoxomicin. actives 29% (n = 1,900). inhibition, % at 20 µM
MMP-2 counter: MMP-2 (human) inhibition counter-screen | actives 4% (n = 1,900) | recombinant MMP-2, FRET peptide cleavage fluorescence | inhibition, % at 20 µM | shares compounds with Rpn11 block;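 note: human MMP-2 activated beforehand with APMA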
Thrombin FP: blocks bovine thrombin, flagging nonselective RPN11 hits; shares compounds with Rpn11 block; bovine thrombin cleavage of Ub4-pepOG, fluorescence polarization; AID 602333; actives 13% (n = 1,900); inhibition, % at 20 µM;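 active = mean inhibition at least 40% at 20 µM, or signal 3 deviations below plate average, so some actives read negative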;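 note: plate controls were thrombin with DMSO for no effect and buffer wells lacking thrombin for full effect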
Active calls of the source: *; / = not tested or not shown. Shown are actives, neighbours in structure and some others; about 2.7% of the full set was active somewhere. Cut-off read from the data, not from the text of the source, unless noted: active = inhibition above about 40%; inactive = the rest.

SMILES | Rpn11 block | PP1 counter | CSN inh | HNF4A DNA FP | NadD inh | TPT1 inh | Rpn11 confirm | MMP-2 counter | Thrombin FP
CN1OC[C@@H]2CN(Cc3ccc(Cl)cc3)[C@H](c3ccc(-n4ccnc4)cc3)C[C@@H]21 | -16 | / | -3 | -1 | 6 | / | / | / | /
CCC(=O)N1CC2(CC(c3cccc(NC(=O)CC(c4ccccc4)c4ccccc4)c3)=NO2)C[C@H]1C(N)=O (some centres undefined) | -7 | -1 | -3 | 0 | -7 | -1 | / | / | /
Cc1ccc(S(=O)(=O)N2CCCCC2)cc1C(=O)NCc1ccc(S(N)(=O)=O)cc1 | -9 | / | -5 | -4 | -5 | / | / | / | /
C=CCNC(=O)c1ccccc1NC(=O)C1CC(=O)N(C(C)C)C1 (centres undefined) | -2 | 1 | -1 | 3 | 1 | -1 | / | / | /
CCOc1ccc(NC(=O)c2ccc(NC(=O)c3cn4c5c(c(N6CCN(C)CC6)c(F)cc5c3=O)OCC4C)cc2)cc1 (centres undefined) | 46* | -2 | 1 | 10 | 0 | -1 | -2 | -11 | 0
CSCCC(NC(=O)c1ccccc1)C(=O)N1CC(C)OC(C)C1 (centres undefined) | 4 | -3 | -3 | 2 | 1 | / | / | / | /
COc1ccc(C2SCC(=O)N2c2c(C)n(C)n(-c3ccccc3)c2=O)cc1OC (centres undefined) | 31* | -1 | -9 | 0 | -1 | 0 | -2 | -29 | 1
Cc1nn2c(N3CCCC3)c3c(nc2c1-c1ccccc1)CCC3 | 110* | 2 | 2 | -3 | 7 | 4 | 28 | -9 | 5
CCc1cccc(NC(=O)CCc2nc3sc4c(c3c(=O)[nH]2)CCCC4)c1 | 47* | 3 | 9 | 7 | 6 | 14 | 37 | -27 | 45*
COc1ccc(CCNC(=O)CC(=O)N/N=C/c2ccc(C(=O)O)cc2)cc1OC | 4 | -4 | 0 | 1 | -1 | 2 | / | / | /
CCOc1ccccc1NS(=O)(=O)c1cn(C)nc1C | 32* | 4 | -3 | -47 | 3 | -2 | -11 | -4 | 1
O=c1oc2ccccc2cc1-c1csc(Nc2nc3ccc(F)cc3s2)n1 | / | -1 | / | / | / | -5 | / | / | /
COC(=O)C(C)N1C(=O)S/C(=C\c2cc(C)n(-c3ccccn3)c2C)C1=O (centres undefined) | 136* | 4 | 1 | 15 | -3 | -1 | 1 | -25 | 1
CNS(=O)(=O)c1ccc2nc(NC(=O)/C=C/c3ccco3)sc2c1 | 57* | 0 | 56* | 16 | 7 | 8 | 4 | -25 | 2
CC(C)(C)S(=O)N1Cc2cc(CO)cc(CCO)c2[C@H]1CCO (some centres undefined) | -2 | / | 3 | -1 | -1 | / | / | / | /
CC1(C)Oc2ccc(C(=O)NC3CCCC3)cc2N(CC(=O)N2CCOCC2)C1=O | 75* | -5 | -2 | 4 | 2 | 2 | -12 | -14 | -17
Cc1cnc(Sc2ncccc2[N+](=O)[O-])nc1 | 6 | -6 | 3 | -1 | 5 | -4 | / | / | /
CCOC(=O)C1CCCN(C2=NC(=O)/C(=C/c3ccc(O)c(OCC)c3)S2)C1 (centres undefined) | 77* | 2 | 27 | 8 | 0 | 10 | 37 | -56 | 30
Nc1[nH]c(C(=O)c2ccccc2)c(-c2ccccc2C(F)(F)F)c1C(=O)NCCc1c[nH]c2ccccc12 | / | / | 7 | 9 | 28 | / | / | / | /
COc1cccc(NC(=O)CN(C)C(=O)CCc2nc3sc4c(c3c(=O)[nH]2)CCCC4)c1 | 24 | 2 | 11 | 2 | 4 | 8 | / | / | /
O=C1c2ccccc2[C@@H]2C[C@@H](O)[C@H](Nc3ccccc3-c3ccccc3)CCN12 | -1 | / | -5 | 6 | -2 | / | / | / | /
COc1ccc(CC(=O)Nc2ccc3c(c2)OC2(CCCC2)O3)c(OC)c1 | 4 | / | 1 | 2 | -4 | / | / | / | /
CCCCNC1=CC(=O)C(NCCCC)=CC1=O | 0 | / | 2 | -4 | 4 | / | / | / | /
O=C1NC(=O)/C(=C\c2ccccc2OCc2ccc([N+](=O)[O-])cc2)N1 | 45* | 11 | 3 | 1 | -2 | -1 | -12 | -27 | -15
COc1ccc(C(=O)NNC(=S)NC(=O)c2cccs2)cc1 | 1 | -1 | 6 | 3 | 4 | -6 | / | / | /
SMILES | Rpn11 block | PP1 counter | CSN inh | HNF4A DNA FP | NadD inh | TPT1 inh | Rpn11 confirm | MMP-2 counter | Thrombin FP
COc1ccc(-n2nc3c(N4CCC(C(=O)NCc5cccc(C)c5)CC4)nnc(C)c3c2C)cc1 | 71* | 10 | 18 | 10 | 9 | 21 | 55* | -22 | 22
COc1ccc(CCOC(=O)c2ccc(N)c([N+](=O)[O-])c2)cc1 | -3 | 0 | -9 | -2 | -6 | -1 | / | / | /
Cc1ccc(S(=O)(=O)CCC(=O)Nc2nnc(-c3cccs3)o2)cc1 | 1 | -2 | 1 | 0 | 1 | -4 | / | / | /
CCCCc1ccc(-c2csc(/C(C#N)=C/c3ccc(C)o3)n2)cc1 | 67* | -2 | 41* | 42* | 24 | 11 | -10 | -27 | -21
COc1ccc(C2CC(c3cccs3)=NN2C(=O)COC(=O)c2cncc(Br)c2)cc1OC (centres undefined) | 43* | 8 | 11 | 4 | 11 | 4 | 22 | 63* | 4
CCCCn1c(NC(=O)CC)c(C#N)c2nc3ccccc3nc21 | 189* | -2 | 0 | 0 | 0 | 3 | 38 | -19 | -17
O=C(NCc1ccccc1)C1C(c2ccccc2)=Nc2ccccc2N1C(=O)c1ccncc1 (centres undefined) | / | / | -2 | -4 | / | / | / | / | /
COc1cccc(CN(C)C(=O)c2ccccc2SCC(=O)N2CCCC2)c1 | -4 | 2 | 7 | 2 | 0 | 2 | / | / | /
CCc1ccc(N2CC(C(=O)Nc3ccc4c(c3)OCO4)CC2=O)cc1 (centres undefined) | 5 | 2 | -4 | 4 | -4 | / | / | / | /
CCn1c(=O)cc(C(F)(F)F)[nH]c1=S | 53* | 0 | -1 | -1 | -7 | -2 | -2 | 9 | -10
CC1(C)Cc2c(C#N)c(NCCCO)nc(-c3ccccc3)c2CO1 | 68* | 1 | 0 | 28* | 1 | -5 | -10 | -26 | -14
O=C(N/N=C/c1ccc2c(c1)OCO2)c1sc2cc(Cl)ccc2c1Cl | 105* | -5 | 0 | 4 | 21 | 1 | 3 | -31 | -1
CCOC(=O)c1c(NC(=S)Nc2ccccc2)sc2c1CC(C)(C)SC2 | 42* | 0 | 18 | 12 | 23 | 22 | 8 | 81* | -11
CCc1ccc2[nH]c(=O)c(CN(Cc3ccccc3OC)Cc3nnnn3Cc3ccco3)cc2c1 | 45* | 13 | 6 | 8 | 26 | 18 | -7 | -20 | -2
